Test results reported in ChEMBL document CHEMBL4004828, “Synthesis and biological evaluation of fluorinated N-benzoyl and N-phenylacetoyl derivatives of 3-(4-aminophenyl)-coumarin-7-O-sulfamate as steroid sulfatase inhibitors” (Eur J Med Chem, 2017).

What was measured:
MCF7 = assay: Cytotoxicity against human MCF7 cells assessed as growth inhibition after 120 hrs by MTT assay; type: functional; conditions: MCF7, 120 h
Summary of the method: (§1)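 Cells grown in phenol red-free high-glucose DMEM with 10% FBS, penicillin (62.6 µg/mL) and streptomycin (40 µg/mL) at 37 °C, 10% CO2, screened for Mycoplasma. Exponentially growing cells exposed to test agents for 120 h; viability read by MTT assay; GI50 derived.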

Steryl-sulfatase = target: T1, Steryl-sulfatase (Homo sapiens, UniProt P08842); assay: Inhibition of human placenta steroid sulfatase using p-nitrophenyl sulfate as substrate after 15 mins
T1 sequence (P08842 whole entry): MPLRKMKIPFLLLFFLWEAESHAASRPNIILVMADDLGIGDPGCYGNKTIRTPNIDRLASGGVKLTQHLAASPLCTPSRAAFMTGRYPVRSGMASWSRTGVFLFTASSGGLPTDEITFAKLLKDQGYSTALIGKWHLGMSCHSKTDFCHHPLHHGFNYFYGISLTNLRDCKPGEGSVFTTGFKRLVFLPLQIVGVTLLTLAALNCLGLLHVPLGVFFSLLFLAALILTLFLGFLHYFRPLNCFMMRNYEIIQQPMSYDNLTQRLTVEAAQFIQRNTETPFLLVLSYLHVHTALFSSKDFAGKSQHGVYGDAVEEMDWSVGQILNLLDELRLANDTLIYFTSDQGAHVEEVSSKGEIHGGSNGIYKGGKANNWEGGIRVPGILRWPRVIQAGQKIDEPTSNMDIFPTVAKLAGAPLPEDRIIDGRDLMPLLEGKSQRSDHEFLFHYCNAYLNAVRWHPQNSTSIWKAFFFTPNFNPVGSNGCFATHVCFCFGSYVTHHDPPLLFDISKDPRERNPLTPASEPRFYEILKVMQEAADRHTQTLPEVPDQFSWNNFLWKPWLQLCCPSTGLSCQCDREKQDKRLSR
Summary of the method: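 STS extracted from human placenta, purified to homogeneity by multi-step chromatography; 5 U enzyme in 20 mM Tris–HCl pH 7.4 with 3 mM p-nitrophenyl sulfate and inhibitor 0.01–100 µM, 37 °C for 15 min. Stopped with 1 M NaOH; released p-nitrophenol read at 405 nm. Triplicate measurements; IC50 calculated.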

SK-BR-3 = assay: Cytotoxicity against human SKBR3 cells assessed as growth inhibition after 120 hrs by MTT assay; type: functional; conditions: SK-BR-3, 120 h; summary of the method: as §1
T47D = assay: Cytotoxicity against human T47D cells assessed as growth inhibition after 120 hrs by MTT assay; type: functional; summary of the method: as §1
MDA-MB-231 = assay: Cytotoxicity against human MDA-MB-231 cells assessed as growth inhibition after 120 hrs by MTT assay; type: functional; conditions: MDA-MB-231, 120 h; summary of the method: as §1

SMILES	IC50 (Steryl-sulfatase)	GI50 (MCF7)	GI50 (SK-BR-3)	GI50 (T47D)	GI50 (MDA-MB-231)
NS(=O)(=O)Oc1ccc2ccc(=O)oc2c1	1.38 µM	> 100 µM	> 100 µM	> 100 µM	> 100 µM
NS(=O)(=O)Oc1ccc2cc(-c3ccc(NC(=O)Cc4ccc(F)c(F)c4)cc3)c(=O)oc2c1	0.36 µM	–	–	–	–
NS(=O)(=O)Oc1ccc2cc(-c3cc(F)c(F)c(F)c3)c(=O)oc2c1	0.29 µM	32.6 µM	61.3 µM	30.7 µM	56.3 µM
NS(=O)(=O)Oc1ccc2cc(-c3ccc(NC(=O)Cc4c(F)c(F)c(F)c(F)c4F)cc3)c(=O)oc2c1	0.34 µM	–	–	–	–
NS(=O)(=O)Oc1ccc2cc(-c3ccc(NC(=O)Cc4ccc(OC(F)(F)F)cc4)cc3)c(=O)oc2c1	0.44 µM	–	–	–	–
NS(=O)(=O)Oc1ccc2cc(-c3ccc(F)c(F)c3)c(=O)oc2c1	0.28 µM	30 µM	> 100 µM	43 µM	61.5 µM
NS(=O)(=O)Oc1ccc2cc(-c3ccc(NC(=O)Cc4ccccc4)cc3)c(=O)oc2c1	0.26 µM	–	–	–	–
NS(=O)(=O)Oc1ccc2cc(-c3ccc(NC(=O)c4ccc(F)cc4)cc3)c(=O)oc2c1	0.21 µM	> 100 µM	> 100 µM	> 100 µM	> 100 µM
CC/C(=C(\c1ccccc1)c1ccc(OCCN(C)C)cc1)c1ccccc1 [TAMOXIFEN]	–	6.8 µM	12.5 µM	10.6 µM	15.1 µM

Further compounds by falling IC50 (Steryl-sulfatase), results first:

IC50 (Steryl-sulfatase)	SMILES	GI50 (MCF7)	GI50 (SK-BR-3)	GI50 (T47D)	GI50 (MDA-MB-231)
0.49 µM	NS(=O)(=O)Oc1ccc2cc(-c3ccc(NC(=O)c4ccccc4)cc3)c(=O)oc2c1	–	–	–	–
0.38 µM	NS(=O)(=O)Oc1ccc2cc(-c3ccc(NC(=O)Cc4ccc(F)c(C(F)(F)F)c4)cc3)c(=O)oc2c1	–	–	–	–
0.3 µM	NS(=O)(=O)Oc1ccc2cc(-c3ccc(NC(=O)Cc4cc(F)c(F)c(F)c4)cc3)c(=O)oc2c1	31.3 µM	36.1 µM	13.7 µM	11.7 µM
0.29 µM	NS(=O)(=O)Oc1ccc2cc(-c3ccc([N+](=O)[O-])cc3)c(=O)oc2c1	–	–	–	–
0.23 µM	NS(=O)(=O)Oc1ccc2cc(-c3ccc(NC(=O)c4c(F)c(F)c(F)c(F)c4F)cc3)c(=O)oc2c1	–	–	–	–
0.18 µM	NS(=O)(=O)Oc1ccc2cc(-c3ccc(NC(=O)c4ccc(F)c(F)c4)cc3)c(=O)oc2c1	> 100 µM	> 100 µM	> 100 µM	> 100 µM
